Data reported in ChEMBL document CHEMBL4364294 (J Med Chem, 2019).

Columns and labels:
[1] = AUC (0 to infinity) in Sprague-Dawley rat at 25 mg/kg, po administered as single dose; format: ADME, organism-based; set-up: dose 25 mg/kg, time infinity, route oral; settings: in vivo
How it was run: (§1)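 Sprague-Dawley rats were given single doses, intravenous at 10–50 mg/kg or oral at 10, 25 and 50 mg/kg. Plasma PK parameters were CL, AUC0-inf, t1/2, Cmax and %F.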

[2] = Half life in dog at 10 mg/kg, iv administered as single dose; format: ADME, organism-based, Canis lupus familiaris; settings: in vivo
How it was run: (§2)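 Dogs were dosed once, by iv injection or orally, with oral doses spanning 5 to 50 mg/kg. Plasma pharmacokinetic parameters were derived: CL, AUC0-inf, t1/2, Cmax and %F.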

[3] = Half life in dog at 1 mg/kg, iv administered as single dose; format: ADME, organism-based, Canis lupus familiaris; settings: in vivo; how it was run: as §2
[4] = Cmax in dog at 150 mg/kg, po administered as single dose; format: ADME, organism-based, Canis lupus familiaris; set-up: dose 150 mg/kg, route oral; settings: in vivo
[5] = AUC (0 to infinity) in rat at 250 mg/kg administered twice daily for 28 days with 2 week recovery; format: ADME, organism-based; set-up: dose 250 mg/kg, time infinity; settings: in vivo
[6] = AUC (0 to infinity) in C57Bl6 mouse at 50 mg/kg, iv administered as single dose; format: ADME, organism-based; set-up: dose 50 mg/kg, route intravenous, time infinity; settings: in vivo
How it was run: (§3)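 C57Bl/6 mice were given single intravenous or oral doses (oral at 10 and 100 mg/kg). Plasma PK parameters were CL, AUC0-inf, t1/2, Cmax and %F.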

[7] = AUC (0 to infinity) in Sprague-Dawley rat at 50 mg/kg, iv administered as single dose; format: ADME, organism-based; set-up: dose 50 mg/kg, time infinity, route intravenous; settings: in vivo; how it was run: as §1
[8] = Oral bioavailability in C57Bl6 mouse at 100 mg/kg administered as single dose; format: ADME, organism-based; settings: in vivo
How it was run: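 C57Bl/6 mice received a single oral dose of 10 or 100 mg/kg, with iv dosing run for comparison. Plasma AUC0-inf, t1/2, Cmax and oral bioavailability (%F) were determined.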

[9] = Cmax in dog at 50 mg/kg, po administered as single dose; format: ADME, organism-based, Canis lupus familiaris; set-up: dose 50 mg/kg, route oral; settings: in vivo
How it was run: (§4)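 Dogs were given single intravenous doses, or oral doses from 5 to 50 mg/kg. Plasma PK parameters were CL, AUC0-inf, t1/2, Cmax and %F.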

[10] = AUC (0 to infinity) in dog at 10 mg/kg, iv administered as single dose; format: ADME, organism-based, Canis lupus familiaris; set-up: dose 10 mg/kg, time infinity, route intravenous; settings: in vivo; how it was run: as §4
[11] = AUC (0 to infinity) in dog at 25 mg/kg, iv administered as single dose; format: ADME, organism-based, Canis lupus familiaris; set-up: dose 25 mg/kg, route intravenous, time infinity; settings: in vivo; how it was run: as §4
[12] = Half life in Sprague-Dawley rat at 50 mg/kg, iv administered as single dose; format: ADME, organism-based; settings: in vivo
How it was run: (§5)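 Sprague-Dawley rats each received one dose of drug, either iv across 10-50 mg/kg or orally at 10, 25 and 50 mg/kg. Plasma pharmacokinetics covered CL, AUC0-inf, t1/2, Cmax and Tmax. Oral bioavailability (%F) was obtained from the oral and iv exposures.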

[13] = AUC (0 to infinity) in Sprague-Dawley rat at 25 mg/kg, iv administered as single dose; format: ADME, organism-based; set-up: dose 25 mg/kg, route intravenous, time infinity; settings: in vivo; how it was run: as §1
[14] = Intrinsic clearance in human liver microsomes; format: ADME, Microsome; settings: read-out: CLH
[15] = AUC (0 to infinity) in dog at 15 mg/kg, po administered as single dose; format: ADME, organism-based, Canis lupus familiaris; set-up: dose 15 mg/kg, route oral, time infinity; settings: in vivo; how it was run: as §4
[16] = Clearance in dog at 10 mg/kg, iv administered as single dose; format: ADME, organism-based, Canis lupus familiaris; settings: in vivo; how it was run: as §4
[17] = Clearance in dog at 25 mg/kg, iv administered as single dose; format: ADME, organism-based, Canis lupus familiaris; settings: in vivo; how it was run: as §4
[18] = Half life in C57Bl6 mouse at 100 mg/kg, po administered as single dose; format: ADME, organism-based; settings: in vivo; how it was run: as §3
[19] = AUC (0 to infinity) in dog at 50 mg/kg, po administered as single dose; format: ADME, organism-based, Canis lupus familiaris; set-up: dose 50 mg/kg, route oral, time infinity; settings: in vivo; how it was run: as §4
[20] = AUC (0 to infinity) in Sprague-Dawley rat at 10 mg/kg, po administered as single dose; format: ADME, organism-based; set-up: dose 10 mg/kg, route oral, time infinity; settings: in vivo; how it was run: as §1
[21] = Permeability across apical to basolateral side in human Caco2 cells; format: ADME, cell-based; settings: Caco-2, read-out: permeability
[22] = Aqueous solubility of the compound at pH 1; format: physicochemical
[23] = Cmax in dog at 15 mg/kg, po administered as single dose; format: ADME, organism-based, Canis lupus familiaris; set-up: dose 15 mg/kg, route oral; settings: in vivo; how it was run: as §4
[24] = Cmax in C57Bl6 mouse at 10 mg/kg, po administered as single dose; format: ADME, organism-based; set-up: dose 10 mg/kg, route oral; settings: in vivo; how it was run: as §3
[25] = AUC (0 to 12 hrs) in dog at 200 mg/kg administered twice daily for 28 days with 2 week recovery; format: ADME, organism-based, Canis lupus familiaris; set-up: dose 200 mg/kg, time < 12 hr; settings: in vivo
[26] = AUC (0 to infinity) in dog at 1 mg/kg, iv administered as single dose; format: ADME, organism-based, Canis lupus familiaris; set-up: dose 1 mg/kg, route intravenous, time infinity; settings: in vivo; how it was run: as §4
[27] = AUC (0 to infinity) in dog at 3 mg/kg, iv administered as single dose; format: ADME, organism-based, Canis lupus familiaris; set-up: dose 3 mg/kg, time infinity, route intravenous; settings: in vivo; how it was run: as §4
[28] = Half life in Sprague-Dawley rat at 10 mg/kg, po administered as single dose; format: ADME, organism-based; settings: in vivo; how it was run: as §5
[29] = Oral bioavailability in dog at 15 mg/kg administered as single dose; format: ADME, organism-based, Canis lupus familiaris; settings: in vivo; how it was run: as §2
[30] = Cmax in Sprague-Dawley rat at 50 mg/kg, po administered as single dose; format: ADME, organism-based; set-up: dose 50 mg/kg, route oral; settings: in vivo; how it was run: as §1
[31] = Half life in dog at 25 mg/kg, iv administered as single dose; format: ADME, organism-based, Canis lupus familiaris; settings: in vivo; how it was run: as §2
[32] = AUC (0 to infinity) in dog at 150 mg/kg, po administered as single dose; format: ADME, organism-based, Canis lupus familiaris; set-up: dose 150 mg/kg, time infinity, route oral; settings: in vivo
[33] = Clearance in dog at 1 mg/kg, iv administered as single dose; format: ADME, organism-based, Canis lupus familiaris; settings: in vivo; how it was run: as §4
[34] = Oral bioavailability in dog at 50 mg/kg administered as single dose; format: ADME, organism-based, Canis lupus familiaris; settings: in vivo; how it was run: as §2
[35] = Half life in C57Bl6 mouse at 50 mg/kg, iv administered as single dose; format: ADME, organism-based; settings: in vivo; how it was run: as §3
[36] = Cmax in Sprague-Dawley rat at 25 mg/kg, po administered as single dose; format: ADME, organism-based; set-up: dose 25 mg/kg, route oral; settings: in vivo; how it was run: as §1

For O[C@H](C[C@H]1c2c(F)cccc2-c2cncn21)[C@H]1CC[C@H](O)CC1 [NAVOXIMOD], the AUC(0-inf) [1] was 7980 ng·h/mL, the half-life [2] was 4.8 h and the half-life [3] was 2.2 h. For the same molecule, the Cmax [4] was 40400 ng/mL, the AUC(0-inf) [5] was 22500 ng·h/mL and the AUC(0-inf) [6] was 34600 ng·h/mL. The AUC(0-inf) [7] was 35000 ng·h/mL, the bioavailability [8] was 87% and the Cmax [9] was 7860 ng/mL. It also gave an AUC(0-inf) [10] of 3130 ng·h/mL, an AUC(0-inf) [11] of 10000 ng·h/mL and a half-life [12] of 1 h. The AUC(0-inf) [13] was 13400 ng·h/mL, the predicted hepatic clearance [14] was 8.52 mL/min/kg and the AUC(0-inf) [15] was 1040 ng·h/mL. The clearance [16] was 53.7 mL/min/kg, the clearance [17] was 41.4 mL/min/kg and the half-life [18] was 3.3 h. It also gave an AUC(0-inf) [19] of 8640 ng·h/mL, an AUC(0-inf) [20] of 1630 ng·h/mL and a Papp A→B [21] of 22.7 ×10⁻⁶ cm/s. The solubility [22] was > 200 µM, the Cmax [23] was 1400 ng/mL and the Cmax [24] was 2260 ng/mL. The AUC at 12 h [25] was 22600 ng·h/mL, the AUC(0-inf) [26] was 282 ng·h/mL and the AUC(0-inf) [27] was 901 ng·h/mL. The half-life [28] was 1.05 h, the bioavailability [29] was 22.3% and the Cmax [30] was 10000 ng/mL. It also gave a half-life [31] of 6.9 h, an AUC(0-inf) [32] of 57800 ng·h/mL and a clearance [33] of 59.3 mL/min/kg. For the same molecule, the bioavailability [34] was 43%, the half-life [35] was 3 h and the Cmax [36] was 6420 ng/mL.
